# Laboratory results from ChEMBL document CHEMBL4689842, “EUbOPEN Chemogenomics Library wave 1” (2021).
# Key:
# HEK-293T = assay: Multiplex assay against HEK293T; type: toxicity, cell-based; conditions: human;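 for Population Tubulin-Different-Phenotype (%): share of the cells with healthy nuclei that show this phenotype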
# Outline: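 On a CQ1 microscope at 37°C and 5% CO2, live cells were imaged after compound addition. They had been stained at seeding with Hoechst33342, BioTracker Green Microtubule Cytoskeleton Dye, MitoTracker Red and Annexin V Alexa Fluor 680. CellPathfinder machine-learning gating assigned cells to Hoechst high-intensity objects or normal cells, normal cells to healthy, pyknosed or fragmented nuclei, and pyknosed cells to mitotic or apoptotic. Tubulin, mitochondrial-mass and membrane-permeability phenotypes are per cents of healthy-nucleus cells.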
# Fibroblast = assay: Incucyte cell viability with human fibroblast; type: toxicity, cell-based; conditions: 10 µM, compound concentration 10 uM; note: filed as whole numbers so only -1 and 0 and 1 occur
# [1] = 12 h, 1 µM, compound concentration 1 uM, replicate 1
# [2] = 12 h, 1 µM, compound concentration 1 uM, replicate 2
# [3] = 12 h, 10 µM, compound concentration 10 uM, replicate 1
# [4] = 12 h, 10 µM, compound concentration 10 uM, replicate 2
# [5] = 24 h, 1 µM, compound concentration 1 uM, replicate 1
# [6] = 24 h, 1 µM, compound concentration 1 uM, replicate 2
# [7] = 24 h, 10 µM, compound concentration 10 uM, replicate 1
# [8] = 24 h, 10 µM, compound concentration 10 uM, replicate 2
# [9] = 48 h, 1 µM, compound concentration 1 uM, replicate 1
# [10] = 48 h, 1 µM, compound concentration 1 uM, replicate 2
# [11] = 48 h, 10 µM, compound concentration 10 uM, replicate 1
# [12] = 48 h, 10 µM, compound concentration 10 uM, replicate 2
smiles,measurement,setting,value
Oc1cccc(-c2nc(N3CCOCC3)c3oc4ncccc4c3n2)c1 [PI-103],Population Apoptotic (%),HEK-293T; [1],58%
same,Population Fragmented Nuclei (%),HEK-293T; [1],6%
same,Population Healthy Nuclei (%),HEK-293T; [1],16%
same,Population Hoechst High Intensity Objects (%),HEK-293T; [1],21%
same,Population Membrane Permeable-Phenotype (%),HEK-293T; [1],2%
same,Population Mitochondria Different-Phenotype (%),HEK-293T; [1],85%
same,Population Mitotic Cells (%),HEK-293T; [1],41%
same,Population Normal (%),HEK-293T; [1],78%
same,Population Pyknosed Nuclei (%),HEK-293T; [1],77%
same,Population Tubulin-Different-Phenotype (%),HEK-293T; [1],82%
same,Total Cell Count,HEK-293T; [1],269
same,Population Apoptotic (%),HEK-293T; [2],51%
same,Population Fragmented Nuclei (%),HEK-293T; [2],10%
same,Population Healthy Nuclei (%),HEK-293T; [2],13%
same,Population Hoechst High Intensity Objects (%),HEK-293T; [2],14%
same,Population Membrane Permeable-Phenotype (%),HEK-293T; [2],10%
same,Population Mitochondria Different-Phenotype (%),HEK-293T; [2],68%
same,Population Mitotic Cells (%),HEK-293T; [2],48%
same,Population Normal (%),HEK-293T; [2],85%
same,Population Pyknosed Nuclei (%),HEK-293T; [2],76%
same,Population Tubulin-Different-Phenotype (%),HEK-293T; [2],63%
same,Total Cell Count,HEK-293T; [2],161
same,Population Apoptotic (%),HEK-293T; [3],72%
same,Population Fragmented Nuclei (%),HEK-293T; [3],14%
same,Population Healthy Nuclei (%),HEK-293T; [3],8%
same,Population Hoechst High Intensity Objects (%),HEK-293T; [3],18%
same,Population Membrane Permeable-Phenotype (%),HEK-293T; [3],11%
same,Population Mitochondria Different-Phenotype (%),HEK-293T; [3],94%
same,Population Mitotic Cells (%),HEK-293T; [3],27%
same,Population Normal (%),HEK-293T; [3],81%
same,Population Pyknosed Nuclei (%),HEK-293T; [3],77%
same,Population Tubulin-Different-Phenotype (%),HEK-293T; [3],94%
same,Total Cell Count,HEK-293T; [3],269
same,Population Apoptotic (%),HEK-293T; [4],64%
same,Population Fragmented Nuclei (%),HEK-293T; [4],7%
same,Population Healthy Nuclei (%),HEK-293T; [4],6%
same,Population Hoechst High Intensity Objects (%),HEK-293T; [4],6%
same,Population Membrane Permeable-Phenotype (%),HEK-293T; [4],27%
same,Population Mitochondria Different-Phenotype (%),HEK-293T; [4],54%
same,Population Mitotic Cells (%),HEK-293T; [4],35%
same,Population Normal (%),HEK-293T; [4],93%
same,Population Pyknosed Nuclei (%),HEK-293T; [4],85%
same,Population Tubulin-Different-Phenotype (%),HEK-293T; [4],72%
same,Total Cell Count,HEK-293T; [4],172
same,Population Apoptotic (%),HEK-293T; [5],47%
same,Population Fragmented Nuclei (%),HEK-293T; [5],13%
same,Population Healthy Nuclei (%),HEK-293T; [5],10%
same,Population Hoechst High Intensity Objects (%),HEK-293T; [5],22%
same,Population Mitochondria Different-Phenotype (%),HEK-293T; [5],78%
same,Population Mitotic Cells (%),HEK-293T; [5],52%
same,Population Normal (%),HEK-293T; [5],77%
same,Population Pyknosed Nuclei (%),HEK-293T; [5],76%
same,Population Tubulin-Different-Phenotype (%),HEK-293T; [5],86%
same,Total Cell Count,HEK-293T; [5],293
same,Population Apoptotic (%),HEK-293T; [6],53%
same,Population Fragmented Nuclei (%),HEK-293T; [6],9%
same,Population Healthy Nuclei (%),HEK-293T; [6],26%
same,Population Hoechst High Intensity Objects (%),HEK-293T; [6],15%
same,Population Membrane Permeable-Phenotype (%),HEK-293T; [6],13%
same,Population Mitochondria Different-Phenotype (%),HEK-293T; [6],59%
same,Population Mitotic Cells (%),HEK-293T; [6],46%
same,Population Normal (%),HEK-293T; [6],84%
same,Population Pyknosed Nuclei (%),HEK-293T; [6],64%
same,Population Tubulin-Different-Phenotype (%),HEK-293T; [6],64%
same,Total Cell Count,HEK-293T; [6],168
same,Population Apoptotic (%),HEK-293T; [7],63%
same,Population Fragmented Nuclei (%),HEK-293T; [7],18%
same,Population Healthy Nuclei (%),HEK-293T; [7],8%
same,Population Hoechst High Intensity Objects (%),HEK-293T; [7],17%
same,Population Membrane Permeable-Phenotype (%),HEK-293T; [7],10%
same,Population Mitochondria Different-Phenotype (%),HEK-293T; [7],100%
same,Population Mitotic Cells (%),HEK-293T; [7],36%
same,Population Normal (%),HEK-293T; [7],82%
same,Population Pyknosed Nuclei (%),HEK-293T; [7],73%
same,Population Tubulin-Different-Phenotype (%),HEK-293T; [7],90%
same,Total Cell Count,HEK-293T; [7],291
same,Population Apoptotic (%),HEK-293T; [8],65%
same,Population Fragmented Nuclei (%),HEK-293T; [8],11%
same,Population Healthy Nuclei (%),HEK-293T; [8],11%
same,Population Hoechst High Intensity Objects (%),HEK-293T; [8],16%
same,Population Membrane Permeable-Phenotype (%),HEK-293T; [8],23%
same,Population Mitochondria Different-Phenotype (%),HEK-293T; [8],70%
same,Population Mitotic Cells (%),HEK-293T; [8],34%
same,Population Normal (%),HEK-293T; [8],83%
same,Population Pyknosed Nuclei (%),HEK-293T; [8],76%
same,Population Tubulin-Different-Phenotype (%),HEK-293T; [8],88%
same,Total Cell Count,HEK-293T; [8],175
same,Population Apoptotic (%),HEK-293T; [9],56%
same,Population Fragmented Nuclei (%),HEK-293T; [9],23%
same,Population Healthy Nuclei (%),HEK-293T; [9],4%
same,Population Hoechst High Intensity Objects (%),HEK-293T; [9],22%
same,Population Membrane Permeable-Phenotype (%),HEK-293T; [9],9%
same,Population Mitochondria Different-Phenotype (%),HEK-293T; [9],72%
same,Population Mitotic Cells (%),HEK-293T; [9],43%
same,Population Normal (%),HEK-293T; [9],77%
same,Population Pyknosed Nuclei (%),HEK-293T; [9],71%
same,Population Tubulin-Different-Phenotype (%),HEK-293T; [9],63%
same,Total Cell Count,HEK-293T; [9],297
same,Population Apoptotic (%),HEK-293T; [10],50%
same,Population Fragmented Nuclei (%),HEK-293T; [10],12%
same,Population Healthy Nuclei (%),HEK-293T; [10],55%
same,Population Hoechst High Intensity Objects (%),HEK-293T; [10],14%
same,Population Membrane Permeable-Phenotype (%),HEK-293T; [10],7%
same,Population Mitochondria Different-Phenotype (%),HEK-293T; [10],63%
same,Population Mitotic Cells (%),HEK-293T; [10],50%
same,Population Normal (%),HEK-293T; [10],85%
same,Population Pyknosed Nuclei (%),HEK-293T; [10],31%
same,Population Tubulin-Different-Phenotype (%),HEK-293T; [10],88%
same,Total Cell Count,HEK-293T; [10],185
same,Population Apoptotic (%),HEK-293T; [11],55%
same,Population Fragmented Nuclei (%),HEK-293T; [11],29%
same,Population Healthy Nuclei (%),HEK-293T; [11],7%
same,Population Hoechst High Intensity Objects (%),HEK-293T; [11],17%
same,Population Membrane Permeable-Phenotype (%),HEK-293T; [11],0%
same,Population Mitochondria Different-Phenotype (%),HEK-293T; [11],94%
same,Population Mitotic Cells (%),HEK-293T; [11],44%
same,Population Normal (%),HEK-293T; [11],82%
same,Population Pyknosed Nuclei (%),HEK-293T; [11],63%
same,Population Tubulin-Different-Phenotype (%),HEK-293T; [11],84%
same,Total Cell Count,HEK-293T; [11],307
same,Population Apoptotic (%),HEK-293T; [12],78%
same,Population Fragmented Nuclei (%),HEK-293T; [12],10%
same,Population Healthy Nuclei (%),HEK-293T; [12],18%
same,Population Hoechst High Intensity Objects (%),HEK-293T; [12],22%
same,Population Membrane Permeable-Phenotype (%),HEK-293T; [12],8%
same,Population Mitochondria Different-Phenotype (%),HEK-293T; [12],80%
same,Population Mitotic Cells (%),HEK-293T; [12],21%
same,Population Normal (%),HEK-293T; [12],77%
same,Population Pyknosed Nuclei (%),HEK-293T; [12],71%
same,Population Tubulin-Different-Phenotype (%),HEK-293T; [12],88%
same,Total Cell Count,HEK-293T; [12],177
same,Growth Rate,"Fibroblast; 0 h, replicate number 2, timepoint 0 hours",0
same,Growth Rate,"Fibroblast; 6 h, replicate number 1, timepoint 6 hours",0
same,Growth Rate,"Fibroblast; 12 h, replicate number 1, timepoint 12 hours",0
same,Growth Rate,"Fibroblast; 18 h, replicate number 1, timepoint 18 hours",0
same,Growth Rate,"Fibroblast; 24 h, replicate number 1, timepoint 24 hours",0
